Test results taken from ChEMBL document CHEMBL3739298, “(9βH)-Pimaranes and Derivatives from the Tuber of Icacina trichantha” (J Nat Prod, 2015).

Assays:
Format in all cases: functional, cell-based
[1] = system: MDA-MB-435; test: Cytotoxicity against human MDA-MB-435 cells after 72 hrs by cell proliferation assay
How it was run: (§1)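 Cells from ATCC grown at 37 °C, 5% CO2 in RPMI 1640 with 10% FBS, penicillin 100 units/mL, streptomycin 100 μg/mL. Log-phase cells trypsinized, washed twice, seeded at 5000/well, left overnight. DMSO-dissolved samples tested at 20, 4, 0.8, 0.16, 0.032 μM (final DMSO 0.5%) for 72 h at 37 °C. Viable cells read by MTS-type absorbance assay; IC50 relative to DMSO control.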

[2] = system: MDA-MB-231; test: Cytotoxicity against human MDA-MB-231 cells after 72 hrs by cell proliferation assay; how it was run: as §1
[3] = Cytotoxicity against human OVCAR3 cells after 72 hrs by cell proliferation assay; conditions: ovcar-3; how it was run: as §1

Row | SMILES | IC50 ([1]; mda-mb-435) | IC50 [2] | IC50 [3] | IC50 ([1]; Homo sapiens, MDA-MB-435, 72 h, read-out: IC50) [µM]
1 | C[C@]12C(=O)OC[C@@]3(CC[C@@H]1O)[C@@H]1CC(=O)c4ccoc4[C@@H]1C[C@@H](O)[C@H]32 | Not Active | Not Active | Not Active | 
2 | C[C@@]12C(=O)CC[C@]3(C)[C@@H]4CC[C@@]5(C)[C@@H](O)CO[C@H]5C4=C[C@@H](OC1=O)[C@@H]23 | Not Active | Not Active | Not Active | 
3 | COc1cc2c(c3occc13)[C@@H](O)[C@H]1OC(=O)[C@]3(C)[C@H]1[C@]21CCC3(O)OC1 | Not Active | Not Active | Not Active | 
4 | CO[C@@]12OC[C@@H](O)[C@]1(C)CC[C@@H]1C2=C[C@H]2OC(=O)[C@]3(C)[C@H]2[C@]12CCC3(O)OC2 |  | Not Active | Not Active | 7.04
5 | C[C@]12C(=O)O[C@@H]3Cc4c(cc(O)c5ccoc45)[C@@]4(CCC1(O)OC4)[C@@H]32 | Not Active | Not Active | Not Active | 
